Assay results published in ChEMBL document CHEMBL1932993, “Synthesis and cytotoxicity of O,O'-dialkyl {[2-(substituted phenoxy)acetamido](substituted phenyl)methyl}phosphonates” (Eur J Med Chem, 2012).

Tests used:
KB = assay: Cytotoxicity against human KB cells after 72 hrs ny MTT assay; assay type: functional, cell-based
Summary of the method: (§1)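 Cells grown in RPMI 1640 with 10% fetal calf serum and seeded at 2 × 10^4/mL. They were held 12 h at 37 °C in 5% CO2, then exposed to compound for 3 days at 37 °C. MTT formazan was dissolved and absorbance read at 570 nm. IC50 is the concentration giving 50% growth inhibition versus untreated controls. At least 3 independent experiments.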

[1] = Cytotoxicity against human CNE2 cells after 72 hrs ny MTT assay; assay type: functional, cell-based; conditions: CNE-2, 72 h; summary of the method: as §1

O=c1[nH]cc(F)c(=O)[nH]1 [FLUOROURACIL]
IC50 (KB): 9 µM
IC50 [1]: 13.5 µM

CCCOP(=O)(OCCC)C(NC(=O)COc1cccc(C(F)(F)F)c1)c1ccc(OC)cc1 (centres undefined)
IC50 (KB): 19.8 µM
IC50 [1]: 38.5 µM

CCCOP(=O)(OCCC)C(NC(=O)COc1ccc(Cl)cc1Cl)c1ccccc1 (centres undefined)
IC50 (KB): 16 µM
IC50 [1]: 26 µM

CCOP(=O)(OCC)C(NC(=O)COc1ccc([N+](=O)[O-])cc1)c1ccc(OC)cc1 (centres undefined)
IC50 (KB): > 50 µM
IC50 [1]: > 50 µM

CCCCOP(=O)(OCCCC)C(NC(=O)COc1ccc(Cl)cc1C)c1ccccc1 (centres undefined)
IC50 (KB): 12.3 µM
IC50 [1]: 19.9 µM

CCCOP(=O)(OCCC)C(NC(=O)COc1cccc(C(F)(F)F)c1)c1ccccc1 (centres undefined)
IC50 (KB): 21.6 µM
IC50 [1]: 41.8 µM

CCCCOP(=O)(OCCCC)C(NC(=O)COc1ccccc1Cl)c1ccc(OC)cc1 (centres undefined)
IC50 (KB): 14.5 µM
IC50 [1]: 13.4 µM

CCOP(=O)(OCC)C(NC(=O)COc1ccc(Cl)cc1Cl)c1ccc(OC)cc1 (centres undefined)
IC50 (KB): > 50 µM
IC50 [1]: > 50 µM

CCCCOP(=O)(OCCCC)C(NC(=O)COc1ccc(Cl)cc1Cl)c1ccccc1 (centres undefined)
IC50 (KB): 17.8 µM
IC50 [1]: 13.8 µM

COc1ccc(C(NC(=O)COc2ccc(Cl)cc2Cl)P(=O)(OC)OC)cc1 (centres undefined)
IC50 (KB): > 50 µM
IC50 [1]: > 50 µM

CCCCOP(=O)(OCCCC)C(NC(=O)COc1cccc(C)c1C)c1ccc(OC)cc1 (centres undefined)
IC50 (KB): 7.1 µM
IC50 [1]: 20.7 µM

CCCCOP(=O)(OCCCC)C(NC(=O)COc1ccccc1Cl)c1ccccc1 (centres undefined)
IC50 (KB): 15.8 µM
IC50 [1]: 11.4 µM

CCOP(=O)(OCC)C(NC(=O)COc1ccc(Cl)cc1)c1ccc(OC)cc1 (centres undefined)
IC50 (KB): > 50 µM
IC50 [1]: > 50 µM

CCCCOP(=O)(OCCCC)C(NC(=O)COc1cc(Cl)c(Cl)cc1Cl)c1ccccc1 (centres undefined)
IC50 (KB): 15.9 µM
IC50 [1]: > 50 µM

COc1ccc(C(NC(=O)COc2cccc(C)c2C)P(=O)(OC)OC)cc1 (centres undefined)
IC50 (KB): > 50 µM
IC50 [1]: > 50 µM

CCOP(=O)(OCC)C(NC(=O)COc1ccc(Cl)cc1C)c1ccc(OC)cc1 (centres undefined)
IC50 (KB): > 50 µM
IC50 [1]: > 50 µM

CCCOP(=O)(OCCC)C(NC(=O)COc1ccc(Cl)cc1)c1ccccc1 (centres undefined)
IC50 (KB): 23 µM
IC50 [1]: 42.9 µM

COP(=O)(OC)C(NC(=O)COc1ccc(Cl)cc1Cl)c1ccc(C)cc1 (centres undefined)
IC50 (KB): > 50 µM
IC50 [1]: > 50 µM

COP(=O)(OC)C(NC(=O)COc1ccc(Cl)cc1Cl)c1ccccc1 (centres undefined)
IC50 (KB): > 50 µM
IC50 [1]: > 50 µM

CCCCOP(=O)(OCCCC)C(NC(=O)COc1ccc(Cl)c(C)c1)c1ccccc1 (centres undefined)
IC50 (KB): 18.1 µM
IC50 [1]: 43 µM

CCCOP(=O)(OCCC)C(NC(=O)COc1ccc(Cl)cc1Cl)c1ccc(OC)cc1 (centres undefined)
IC50 (KB): 17.4 µM
IC50 [1]: 27.2 µM

CCCCOP(=O)(OCCCC)C(NC(=O)COc1ccc(C(C)(C)C)cc1)c1ccc(OC)cc1 (centres undefined)
IC50 (KB): 13.3 µM
IC50 [1]: 31.1 µM

COP(=O)(OC)C(NC(=O)COc1ccc(Cl)c(C)c1)c1ccc(C)cc1 (centres undefined)
IC50 (KB): > 50 µM
IC50 [1]: > 50 µM

CCOP(=O)(OCC)C(NC(=O)COc1cccc(C(F)(F)F)c1)c1ccc(OC)cc1 (centres undefined)
IC50 (KB): > 50 µM
IC50 [1]: > 50 µM

CCCCOP(=O)(OCCCC)C(NC(=O)COc1ccc(OC)cc1)c1ccccc1 (centres undefined)
IC50 (KB): 25.5 µM
IC50 [1]: 41.2 µM

CCCCOP(=O)(OCCCC)C(NC(=O)COc1cccc(C)c1C)c1ccccc1 (centres undefined)
IC50 (KB): 18.2 µM
IC50 [1]: 25.1 µM

CCCCOP(=O)(OCCCC)C(NC(=O)COc1ccc(F)cc1Cl)c1ccccc1 (centres undefined)
IC50 (KB): 12.3 µM
IC50 [1]: 13.1 µM
